Experimental data from PMC5159300 (Cell chemical biology, 2016).
Values after ≈ are worked out from the molar mass of the structure shown. Like-named read-outs stand apart in the source and are kept apart here.

Experiments:
[1] = system: C. albicans SC5314; test: Clonogenic survival in liquid culture; assay type: cell-based, Candida albicans; settings: for Effect on growth and viability as single agent: 32 mg/L fluconazole alone or 10 μM Inz-5 alone
[2] = system: C. albicans CaCi-2 and rip1Δ/Δ; test: Mouse systemic infection; assay type: in vivo, Balb/C mice; settings: low inoculum of CaCi-2 or rip1Δ/Δ; fluconazole 24 mg/kg IP for 3 days
[3] = system: C. albicans wild-type (SC5314); test: Emergence of fluconazole-resistant colonies on agar plates; assay type: cell-based, Candida albicans
[4] = target: cytochrome bc1 (Candida albicans, UniProt P0C8L0); test: Cytochrome bc1 enzymatic activity in purified C. albicans mitochondria; assay type: biochemical; settings: for Extent of inhibition of C. albicans cytochrome bc1 activity: maximal effect
Chain of cytochrome bc1 (Candida albicans, UniProt P0C8L0) (P0C8L0 whole entry): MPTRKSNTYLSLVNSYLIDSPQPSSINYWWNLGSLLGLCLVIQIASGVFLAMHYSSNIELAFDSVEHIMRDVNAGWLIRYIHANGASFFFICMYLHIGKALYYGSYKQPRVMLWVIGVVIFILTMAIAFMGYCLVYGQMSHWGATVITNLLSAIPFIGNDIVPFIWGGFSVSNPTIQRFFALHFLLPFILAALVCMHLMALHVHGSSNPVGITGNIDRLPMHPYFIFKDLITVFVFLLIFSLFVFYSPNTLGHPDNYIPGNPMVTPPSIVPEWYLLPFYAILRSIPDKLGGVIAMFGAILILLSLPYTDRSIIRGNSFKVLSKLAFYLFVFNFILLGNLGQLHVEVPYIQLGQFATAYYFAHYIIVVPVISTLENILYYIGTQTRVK

[5] = system: C. albicans CaCi-2; assay type: cell-based, Candida albicans; settings: in the presence of fluconazole; SAR statement
[6] = Solubility limit; assay type: physicochemical
[7] = target: cytochrome bc1 (Saccharomyces cerevisiae, UniProt P00163); test: Cytochrome bc1 enzymatic activity in purified yeast mitochondria; assay type: biochemical; settings: read-out: IC50 cytochrome bc1 inhibition; S. cerevisiae mitochondria, wild type
[8] = system: S. cerevisiae (BY4741); assay type: cell-based
[9] = system: C. albicans (SC5314); test: C. albicans growth in media with glucose or glycerol as carbon source; assay type: cell-based, Candida albicans
Summary of the method: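 Growth compared in synthetic medium of yeast nitrogen base with complete amino acid supplement, containing either 2% glucose or 2% glycerol as carbon source. Data pooled from two independent experiments.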

[10] = Plasma stability; assay type: in vitro ADME, human
[11] = target: T1, human cytochrome bc1 (Homo sapiens, UniProt P00156); settings: human IC50 versus C. albicans homolog IC50
[12] = Mouse liver microsome stability; assay type: in vitro ADME; settings: 15 minute incubation at 37 C
[13] = system: C. albicans; test: Co-culture of C. albicans with mouse bone-marrow-derived macrophages; assay type: cell-based, Candida albicans; settings: 5 μM
[14] = system: Rhizopus oryzae; test: Single-agent growth inhibition of Rhizopus oryzae; assay type: cell-based; settings: enhanced under respiratory growth conditions
[15] = system: C. albicans SC5314; test: Diffusion halo assay on agar plates with various carbon sources; assay type: cell-based, Candida albicans; settings: 10 μg disc
Summary of the method: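 SC5314 cells were spread on agar plates with different carbon sources. These included 80% fetal bovine serum as nutrient source (~0.1-0.2% glucose), high (2%) glucose, galactose and non-fermentable sources. A filter disc carried 10 μg test compound in DMSO or DMSO alone. The zone of growth inhibition was scored.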

[16] = system: Aspgerillus terreus; test: Single-agent growth inhibition of Aspgerillus terreus; assay type: cell-based; settings: enhanced under respiratory growth conditions
[17] = system: Scedosporium prolificans; test: Single-agent growth inhibition of Scedosporium prolificans; assay type: cell-based; settings: enhanced under respiratory growth conditions
[18] = system: malarial cytochrome B; settings: ref Hughes et al., 1998; cited from earlier work
[19] = system: HepG2 cells; test: Mammalian cell respiration toxicity; assay type: cell-based; settings: Homo sapiens, HepG2, read-out: IC50 toxicity to respiring HepG2 cells
Summary of the method: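 HepG2 cells were passaged in high-glucose DMEM, washed and resuspended in glucose-free DMEM with 10 mM galactose to force respiration, then seeded at 10,000 cells/well. After 72 hr with test compound, cellular ATP was measured by luminescent assay (reagent at 1:5 dilution) as a proxy for growth. IC50 was averaged from at least 2 independent experiments.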

[20] = target: T1, human cytochrome bc1; test: biochemical
[21] = media containing glycerol as the sole carbon source

## OC(Cn1cncn1)(Cn1cncn1)c1ccc(F)cc1F [fluconazole, reference compound]
[1]
  Effect on growth and viability as single agent: slowed growth of the wild-type strain but did not cause a decrease in viability
[2]
  Brain fungal burden: eliminated brain colonization
[3]; 64 mg/L fluconazole alone
  Rate of emergence of resistant colonies: ~ 0.5%

## COC(=O)Cn1nc(-c2cc(C(F)(F)F)ccc2F)c2ccccc21 [Inz-2]
[4]; compared with Inz-1
  Potency against the fungal enzyme: significant enhancement of potency

## COC(=O)Cn1nc(-c2ccccc2)c2cccc(C)c21 [Inz-3]
[5]
  Activity against Candida proliferation: beneficial to both the activity and the selectivity

## COC(=O)Cn1nc(-c2ccccc2)c2ccccc21 [Inz-1]
[6]
  Solubility limit: 32 µM (≈ 8.52 µg/mL)
[7]
  IC50: 2.5 µM
[8]; cytochrome B L275S mutant
  Resistance conferred by L275S mutation: confer resistance
[8]; cytochrome B P270L mutant
  Resistance conferred by P270L mutation: confer resistance
[8]; glucose media
  Growth inhibition: only mildly slowing growth
[8]; [21]
  Growth inhibition: potently inhibited growth
[8]; yeast cytochrome B G143A mutant, respiratory growth
  Resistance conferred by G143A mutation: strong resistance
[4]
  Extent of inhibition of C. albicans cytochrome bc1 activity: significant residual activity
[9]; glucose media
  Growth inhibition: only mildly slowing growth
[9]; [21]
  Growth inhibition: potently inhibited growth
[10]; incubation of 1 hour at 37 C in human plasma
  Plasma stability: fully degraded
[11]
  Fold higher IC50 for human than for C. albicans cytochrome bc1: 5.6 fold
[12]
  Compound remaining in mouse liver microsomes: < 1%

## Cn1nnc(Cn2nc(-c3ccccc3)c3ccccc32)n1 [Inz-34]
[5]
  Activity against Candida proliferation: retained activity

## Cc1cccc2c(-c3cc(C(F)(F)F)ccc3F)nn(Cc3nnn(C)n3)c12 [Inz-5]
[4]
  Extent of inhibition of C. albicans cytochrome bc1 activity: complete inhibition
[1]; 10 μM Inz-5 in combination with 32 mg/L fluconazole
  Reduction of the number of viable colonies: 97%
[1]
  Effect on growth and viability as single agent: partially slowed growth
[13]; 14-hour co-culture
  Fungal growth in the presence of macrophages: sharply curtailed fungal growth
[13]; 2 hours
  Escape of C. albicans from macrophages: remained trapped in the phagosome
[14]
  Growth inhibition as a single agent: promising growth inhibition
[15]; 80% fetal bovine serum as the nutrient source
  Growth inhibition in halo assay: slight growth inhibition
[15]; amino acids, lactate, or acetate as the carbon source
  Growth inhibition in halo assay: potent and profound growth inhibition
[15]; galactose
  Growth inhibition in halo assay: moderate growth inhibition
[15]; high glucose
  Growth inhibition in halo assay: very little growth inhibition
[16]
  Growth inhibition as a single agent: promising growth inhibition
[10]; 3 hours of incubation in human serum
  Plasma stability: fully recovered
[12]
  Compound remaining in mouse liver microsomes: 19.5%
[5]
  Activity against Candida proliferation: sub-micromolar activity
[3]; 10 μM Inz-5 alone
  Effect on colonies: reduced colony size, but no reduction in the total number of colonies
[3]; 10 μM Inz-5 in combination with 64 mg/L fluconazole
  Effect on emergence of resistant colonies: completely abrogated the emergence of resistant colonies
[17]
  Growth inhibition as a single agent: promising growth inhibition

## O=C1C(O)=C([C@H]2CC[C@H](c3ccc(Cl)cc3)CC2)C(=O)c2ccccc21 [atovaquone]
[18]
  Potency against the malarial cytochrome B: low nanomolar potency
[19]
  IC50: 12.7 µM
[20]
  IC50: 1.8 µM

## c1ccc(-c2nn(Cc3cnccn3)c3ccccc23)cc1 [Inz-37]
[5]
  Activity against Candida proliferation: retained activity
